Source: PubChem BioAssay
SR-BI DiI-HDL act – SR-BI HDL lipid transfer activation; CHO ldlA[mSR-BI] cells, DiI-HDL uptake fluorescence, 3 h; 100 = double the neutral-control signal; activation, % at 12.5 µM; 320,000 compounds, 0.096% hits;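 active means mean replicate activation of at least 60% and every replicate at or above 60%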;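 further: 0% = median plate neutral-control signal and 100% = twice that signal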
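system = CHO ldlA[mSR-BI] cells, LDL receptor-null, SR-BI overexpressing | medium = Ham's F12 with 0.5% BSA, HEPES 25 mM, pH 7.4 | probe or stimulus = DiI-HDL 10 µg/mL | compound dosing = single-point compound dose | incubation = compound exposure 3 h, 37 °C | technique = DiI fluorescence, bottom read | read-out = cell-associated DiI fluorescence as measure of HDL uptake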
N-glyco inh – N-linked glycosylation inhibition; 360,000 compounds, 0.23% hits; reporter increase, % at 12.5 µM; D54 ERlucT glycosylation luciferase reporter, 24 h; percent of 100 nM tunicamycin response;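 active means mean luciferase reporter signal, scaled so untreated is 0 and the glycosylation-blocking control 100, at or above a set limit in every replicate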;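 further: luciferase carries N-glycosylation sites so blocking glycosylation raises the light; 0% = median of neutral control wells and 100% = median of 100 nM tunicamycin wells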
SR-BI HDL uptake – inhibitors of mouse SR-BI mediated HDL lipid uptake; Q61009; ldlA[mSR-BI] CHO cells, DiI-HDL uptake fluorescence, 3 h; inhibition, % at 12.5 µM; 320,000 compounds, 0.96% hits;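 active means mean replicate inhibition of at least 70% and a set share of replicates each scoring 70 or more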;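 further: 0% = median of neutral control wells and 100% = median of positive control wells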
Target sequence (Q61009 whole entry, looked up): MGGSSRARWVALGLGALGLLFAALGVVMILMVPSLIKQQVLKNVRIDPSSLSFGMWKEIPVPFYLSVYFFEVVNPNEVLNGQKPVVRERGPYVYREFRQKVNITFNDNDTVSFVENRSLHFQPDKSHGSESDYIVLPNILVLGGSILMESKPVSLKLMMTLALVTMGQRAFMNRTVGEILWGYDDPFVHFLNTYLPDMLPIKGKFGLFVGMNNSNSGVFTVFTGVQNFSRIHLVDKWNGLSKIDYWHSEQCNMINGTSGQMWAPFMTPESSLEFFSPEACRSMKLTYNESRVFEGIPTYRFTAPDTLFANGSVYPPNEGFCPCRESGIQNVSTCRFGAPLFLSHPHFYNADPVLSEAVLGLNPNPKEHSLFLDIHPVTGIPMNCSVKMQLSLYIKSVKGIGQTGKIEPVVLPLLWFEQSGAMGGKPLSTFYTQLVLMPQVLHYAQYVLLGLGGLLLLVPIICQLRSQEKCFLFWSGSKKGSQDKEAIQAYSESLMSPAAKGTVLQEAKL
Rtt109 HAT inh – blocks Candida albicans Rtt109/Vps75 acetyltransferase activity; Q5AAJ8; purified Rtt109/Vps75, ThioGlo CoA-SH fluorescence, 4 h; inhibition, % at 34.9 µM; 330,000 compounds, 0.16% hits; AID 540336;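 active means inhibition of at least 50% in every replicate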
Env fusion inh – blocks HIV Env-driven cell-cell fusion | AID 651610 | inhibition, % at 12.3 µM | 360,000 compounds, 1.1% hits | HeLa-JRFL Env/CEM21 cell fusion, luciferase;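 active means mean replicate inhibition score of at least 50 and every replicate individually at or above 50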;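 further: 0% = plate neutral controls and 100% = maraviroc near 300 nM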
PglD inh – inhibitors of Campylobacter jejuni PglD acetyltransferase; purified PglD enzyme, DTNB colorimetric CoA detection; inhibition, % at 12.5 µM; 360,000 compounds, 0.098% hits; in the data active means inhibition above about 16%, passing the limit was not always enough
Starred values were filed as active, the others as inactive; ? = inconclusive; . = not tested or not shown; [ ] = another dose, or the depositor's remark. The list is not random: actives were taken first. Their share in the collection is about 1.9%.

SMILES	SR-BI DiI-HDL act	N-glyco inh	SR-BI HDL uptake	Rtt109 HAT inh	Env fusion inh	PglD inh
COc1cccc(NC(=O)N[C@@H]2C=C[C@@H](CC(=O)Nc3ccc(-c4ccccc4)cc3)O[C@H]2CO)c1	.	.	.	.	.	1
Cc1cccc(C(=O)Nc2ccc(C(=O)N/N=C/c3ccc4c(c3)OCO4)cc2)c1	-85	-4	85*	-2	8	13
CCC(C)c1ccccc1NC(=O)COc1ccc(-c2nnco2)cc1 (centres undefined)	-4	0	4	-3	1	0
COc1ccc(OC)c(-c2nnc3n2N=C(c2ccc(OC)c(OC4CCCC4)c2)CS3)c1	-7	30*	7	20	-54	5
Cc1ccc(-c2cc(C(=O)N/N=C/c3c(C)nn(-c4ccccc4)c3C)[nH]n2)cc1	-78	16	78*	8	.	5
Cn1c(=O)c2c(nc(NC3CCCCC3)n2CC(=O)C23CC4CC(CC(C4)C2)C3)n(C)c1=O	-45	-4	45	57*	-33	-2
N#Cc1sc2nccc(Nc3ccccc3)c2c1N	.	-14	.	.	62*	-5
O=C(NC(=C(Cl)Cl)S(=O)(=O)c1ccc(Cl)cc1)c1ccccc1	27	59*	-27	-12	-63	-4
COc1ccc(/C(C)=N/NC(=O)c2ccncc2)cc1[N+](=O)[O-]	1	1	-1	2	-4	-3
Nc1c(C(=O)N/N=C/c2ccccc2)cnn1-c1ccccc1	-30	-11	30	-4	-34	-2
Cc1ccc(NC(=O)c2cc(NC(=O)c3ccco3)ccc2N2CCOCC2)cc1Cl	-74	1	74*	0	.	6
CC(C)(COC(=O)C(c1ccccc1)c1ccccc1)CN1CCOCC1	15	-5	-15	4	80*	.
C[C@H](O)[C@@H]1C(=O)N2CCc3c([nH]c4cccc(-c5ccccc5)c34)[C@@H]2C[C@@H]1N(C)C(=O)OCc1ccccc1	.	.	.	.	71*	.
CCOc1ccc(N2C(=O)CSC2c2ccncc2)cc1 (centres undefined)	10	-1	-10	63*	-27	-2
COc1ccc(NC(=O)Nc2ccc3c(c2)C(=O)N([C@@H](C)CO)C[C@H](C)[C@H](CN(C)S(=O)(=O)c2ccc(C)cc2)O3)cc1	.	.	.	.	78*[16.7 µM]	1
CNC(=O)C[C@@H]1CC[C@H]2[C@@H](COC[C@H](O)CN2C(=O)c2ccc3c(c2)OCO3)O1	.	.	.	.	.	-3
CC1(Cc2cccc(F)c2)C(=O)Nc2ccc(-c3cccnc3)cc21 (centres undefined)	.	-11	.	.	51	1
CCOC(=O)/C(=N/Nc1ccccc1)c1csc(Nc2ccccc2)n1	-95	-1	95*	0	-13	-4
C[C@@H]1CN([C@@H](C)CO)C(=O)c2cc(NS(=O)(=O)c3ccc(Cl)cc3)ccc2O[C@@H]1CN(C)Cc1ccc(C(F)(F)F)cc1	.	.	.	.	2[16.7 µM]	.
N#Cc1c(-c2ccccc2)nc(SCC(=O)N2c3ccccc3Sc3ccccc32)[nH]c1=O	.	2	.	58*	1	.
COc1ccc2c(c1)[nH]c1c(N3CCN(Cc4ccc5c(c4)OCO5)CC3)ncnc12	-28	13	28	6	97*	-3
O=C(C[C@@H]1CC[C@H]2[C@@H](COC[C@H](O)CN2C(=O)c2ccccc2F)O1)N1CCOCC1	.	.	.	.	.	-3
Fc1ccc2cnc(-c3ccccc3)c(-c3ccc(C(F)(F)F)cc3)c2c1	1	-2	-1	2	31	-5
CCCOc1ccc(-c2c(C(=O)N/N=C/c3ccccc3)nnn2-c2nonc2N)cc1	-77	2	77*	1	-10	.
COc1cc(C(=O)OCCCc2cc3ccccc3c(=O)o2)cc(OC)c1OC	0	0	0	1	11	-1
SMILES	SR-BI DiI-HDL act	N-glyco inh	SR-BI HDL uptake	Rtt109 HAT inh	Env fusion inh	PglD inh
C[C@H](CO)N1C[C@H](C)[C@@H](CN(C)C(=O)Nc2ccc3c(c2)OCO3)Oc2cc(C3=CCCC3)ccc2S1(=O)=O	.	.	.	.	-38[16.7 µM]	1
C[C@@H]1CN([C@@H](C)CO)C(=O)c2cc(NC(=O)c3ccncc3)ccc2O[C@H]1CN(C)Cc1ccc(Oc2ccccc2)cc1	.	.	.	.	16[16.7 µM]	6
Cc1cc(-c2ccccc2)nc(N/N=C/c2ccccc2)n1	-72	1	72*	1	-51	.
CCc1ccc(-c2nnn(CCC(=O)OC)n2)cc1	-2	0	2	8	65*	8
Cc1ccc(S(=O)(=O)C(NC(=O)c2ccccc2)=C(Cl)Cl)cc1	22	75*	-22	-8	-137	1
CCN1C(=O)N[C@@H](c2ccc(Br)cc2)C(C(=O)OC)=C1C	0	2	0	-7	-21	6
Cc1ccc(C(=O)N/N=C/c2cccc(OC(=O)/C=C/c3ccco3)c2)cn1	4	3	-4	-6	-12	.
CS(=O)(=O)N(CC(=O)NCc1ccccc1Cl)c1cccc([N+](=O)[O-])c1	-3	0	3	.	2	-2
Cn1nc(CC(=O)NCc2ccc(C(F)(F)F)cc2)c2ccccc2c1=O	31	6	-31	-3	71*	-2
O=C(Nc1cccc(NC(=O)c2c(F)cccc2F)n1)c1c(F)cccc1F	-61	0	61	.	22	.
C[C@H]1CN([C@@H](C)CO)C(=O)Cc2cc(NC(=O)Nc3ccc(C(F)(F)F)cc3)ccc2O[C@@H]1CN(C)Cc1ccccc1	.	.	.	.	82*[16.7 µM]	2
Cc1ccc(/C=C2\SC(=S)N(CCC(=O)NNC(=O)c3ccccc3O)C2=O)cc1	11	0	-11	-3	0	-2
COc1ccc(OCCCN2CCC(C(O)(c3ccccc3)c3ccccc3)CC2)cc1	.	.	.	.	7	.
CCCN(CCC)c1nc2ccccc2n2c(C)nnc12	-8	4	8	20	-40	3
NNc1ncnc2scc(-c3ccc(Cl)cc3)c12	-9	-1	9	11	-47	-1
Cn1nc(-c2ccc(C(=O)Nc3ccc(F)cc3)cc2)c2ccccc2c1=O	-74	-1	?	5	.	.
CC(C)CC#Cc1cnc2c(c1)C(=O)N([C@H](C)CO)C[C@@H](C)[C@H](CN(C)C(=O)CN1CCOCC1)O2	.	.	.	.	0[16.7 µM]	16
CN(C(=O)c1ccc(Oc2ccc([N+](=O)[O-])cc2)cc1)C1CCCCC1	-28	-4	28	4	59*	-2
CO[C@@]12[C@@H]3N[C@@H]3CN1C1=C(C(=O)C(N)=C(C)C1=O)[C@@H]2COC(N)=O	12	-10	-12	4	63*	.
